Structures are written as SMILES. Calls of active or inactive are those of the source. No cut-off for these calls is given here.

In general, EC50 refers to the concentration needed to bring the measured effect to its halfway point.

Assay [1] addresses Melanocyte-stimulating hormone receptor (Mus musculus) (UniProt Q01727). Description: Agonist activity at mouse MC1 receptor at 100 uM to 5 mM.
Assay [2] addresses T1, Neuromedin-U receptor 1 (Homo sapiens) (UniProt Q9HB89).
T1 sequence (whole entry): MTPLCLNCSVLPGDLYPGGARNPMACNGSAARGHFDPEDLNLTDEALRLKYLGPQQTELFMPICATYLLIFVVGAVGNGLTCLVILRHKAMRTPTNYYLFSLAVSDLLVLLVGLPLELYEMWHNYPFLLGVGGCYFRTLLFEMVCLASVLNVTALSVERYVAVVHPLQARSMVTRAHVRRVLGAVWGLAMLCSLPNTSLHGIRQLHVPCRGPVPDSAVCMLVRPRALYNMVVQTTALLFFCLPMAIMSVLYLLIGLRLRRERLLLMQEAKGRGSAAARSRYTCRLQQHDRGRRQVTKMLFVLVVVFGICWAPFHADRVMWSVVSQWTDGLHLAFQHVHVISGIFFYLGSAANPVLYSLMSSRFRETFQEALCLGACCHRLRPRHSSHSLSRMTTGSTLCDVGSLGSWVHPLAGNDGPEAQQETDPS
Nature of the assay: Agonist activity at human NMU1 receptor at 100 uM to 5 mM.

In the next assay the target is Neuromedin-U receptor 2 (Homo sapiens, UniProt Q9GZQ4). Nature of the assay: Agonist activity at human NMU2R transfected in HEK293 cells after 7 hrs by luciferase reporter gene assay. It is filed as cell-based. The method in brief:
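HEK-293 cells were stably co-transfected with a reporter gene construct and human NMU2R cDNA in pcDNA3.1(+), maintained under G418 selection at 37 °C in 5% CO2, then seeded and incubated overnight. Compounds were added at various concentrations for 7 h at 37 °C, followed by Bright-Glo luciferase read-out. Forskolin and NMU served as positive controls. EC50 was fitted by four-parameter logistic regression; means ± SEM of three independent experiments.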

Assay [3] has as its target T2, Muscarinic acetylcholine receptor M1 (Homo sapiens) (UniProt P11229).
T2 sequence (whole entry): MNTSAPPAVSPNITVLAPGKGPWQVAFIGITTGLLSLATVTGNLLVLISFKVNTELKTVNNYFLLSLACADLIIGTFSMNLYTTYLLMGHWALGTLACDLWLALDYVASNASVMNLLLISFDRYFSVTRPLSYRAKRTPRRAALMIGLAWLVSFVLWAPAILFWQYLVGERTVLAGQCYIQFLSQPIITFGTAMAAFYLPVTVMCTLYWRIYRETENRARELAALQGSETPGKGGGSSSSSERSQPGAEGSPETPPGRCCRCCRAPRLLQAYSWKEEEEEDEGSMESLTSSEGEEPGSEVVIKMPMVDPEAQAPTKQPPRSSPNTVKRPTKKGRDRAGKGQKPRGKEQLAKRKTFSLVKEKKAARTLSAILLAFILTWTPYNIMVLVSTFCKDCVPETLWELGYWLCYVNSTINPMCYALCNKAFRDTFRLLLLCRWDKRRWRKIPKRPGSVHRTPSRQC
Nature of the assay: Agonist activity at human M1 receptor at 100 uM to 5 mM.

For assay [4], the target named is T3, C5a anaphylatoxin chemotactic receptor 1 (Homo sapiens) (UniProt P21730).
T3 sequence (whole entry): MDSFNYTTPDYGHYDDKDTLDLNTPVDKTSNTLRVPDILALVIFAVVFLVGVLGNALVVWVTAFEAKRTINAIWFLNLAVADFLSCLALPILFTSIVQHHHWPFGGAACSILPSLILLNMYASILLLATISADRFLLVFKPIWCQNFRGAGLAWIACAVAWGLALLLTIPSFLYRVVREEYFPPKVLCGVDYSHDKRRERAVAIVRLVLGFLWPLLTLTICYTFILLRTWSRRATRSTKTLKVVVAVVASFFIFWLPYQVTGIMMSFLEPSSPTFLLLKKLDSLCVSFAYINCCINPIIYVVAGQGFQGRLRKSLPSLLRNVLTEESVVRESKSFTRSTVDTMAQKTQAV
Nature of the assay: Agonist activity at human C5a receptor at 100 uM to 5 mM.

Assay [5] has as its target Adrenocorticotropic hormone receptor (Homo sapiens) (UniProt Q01718). Nature of the assay: Agonist activity at human MC2 receptor at 100 uM to 5 mM.
Assay [6] addresses T4, Adenosine receptor A1 (Homo sapiens) (UniProt P30542).
T4 sequence (whole entry): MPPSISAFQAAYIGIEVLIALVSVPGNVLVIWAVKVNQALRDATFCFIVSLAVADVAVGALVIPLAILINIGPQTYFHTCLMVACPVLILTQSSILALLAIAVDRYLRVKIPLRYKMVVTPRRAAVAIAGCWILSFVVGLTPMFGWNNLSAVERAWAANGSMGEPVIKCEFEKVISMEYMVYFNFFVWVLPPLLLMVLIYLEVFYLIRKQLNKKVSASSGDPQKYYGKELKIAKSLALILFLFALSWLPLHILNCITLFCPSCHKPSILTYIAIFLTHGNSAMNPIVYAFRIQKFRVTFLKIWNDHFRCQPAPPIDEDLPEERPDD
Description: Agonist activity at human A1 receptor at 100 uM to 5 mM.

Assay [7] deals with T5, Parathyroid hormone/parathyroid hormone-related peptide receptor (Homo sapiens) (UniProt Q03431).
T5 sequence (whole entry): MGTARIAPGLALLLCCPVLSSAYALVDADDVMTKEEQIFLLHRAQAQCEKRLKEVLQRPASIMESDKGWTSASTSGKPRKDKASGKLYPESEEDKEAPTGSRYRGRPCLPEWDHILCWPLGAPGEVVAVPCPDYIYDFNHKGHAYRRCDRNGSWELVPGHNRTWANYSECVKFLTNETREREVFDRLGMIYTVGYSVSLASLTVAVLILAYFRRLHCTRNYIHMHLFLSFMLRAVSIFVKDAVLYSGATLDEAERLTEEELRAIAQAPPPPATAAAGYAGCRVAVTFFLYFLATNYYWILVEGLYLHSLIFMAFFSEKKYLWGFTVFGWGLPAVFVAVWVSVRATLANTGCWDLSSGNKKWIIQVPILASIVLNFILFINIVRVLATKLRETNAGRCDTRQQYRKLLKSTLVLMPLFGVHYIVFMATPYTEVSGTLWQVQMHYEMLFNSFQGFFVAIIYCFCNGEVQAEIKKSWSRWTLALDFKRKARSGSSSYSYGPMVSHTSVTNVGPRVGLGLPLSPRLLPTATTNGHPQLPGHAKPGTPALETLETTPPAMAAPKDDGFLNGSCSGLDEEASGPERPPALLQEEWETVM
Nature of the assay: Agonist activity at human PTH receptor at 100 uM to 5 mM.

The target of assay [8] is D(1A) dopamine receptor (Homo sapiens) (UniProt P21728). Description: Agonist activity at human D1 receptor at 100 uM to 5 mM.
Sequence of D(1A) dopamine receptor (Homo sapiens) (P21728 whole entry): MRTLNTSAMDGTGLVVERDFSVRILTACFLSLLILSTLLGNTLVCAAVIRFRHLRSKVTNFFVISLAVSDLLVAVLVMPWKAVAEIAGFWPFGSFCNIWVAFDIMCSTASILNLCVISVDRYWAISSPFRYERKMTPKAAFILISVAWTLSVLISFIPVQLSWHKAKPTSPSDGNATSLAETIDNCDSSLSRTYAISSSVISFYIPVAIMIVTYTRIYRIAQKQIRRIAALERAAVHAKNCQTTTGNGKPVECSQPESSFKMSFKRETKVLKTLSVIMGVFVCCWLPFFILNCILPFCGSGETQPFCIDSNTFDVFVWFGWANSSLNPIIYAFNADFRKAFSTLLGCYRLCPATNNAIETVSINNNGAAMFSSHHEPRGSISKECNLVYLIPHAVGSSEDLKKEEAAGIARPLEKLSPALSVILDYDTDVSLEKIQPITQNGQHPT
In assay [9] the target is Melanocortin receptor 4 (Homo sapiens) (UniProt P32245). Nature of the assay: Agonist activity at human MC4 receptor at 100 uM to 5 mM.
Sequence of Melanocortin receptor 4 (Homo sapiens) (P32245 whole entry): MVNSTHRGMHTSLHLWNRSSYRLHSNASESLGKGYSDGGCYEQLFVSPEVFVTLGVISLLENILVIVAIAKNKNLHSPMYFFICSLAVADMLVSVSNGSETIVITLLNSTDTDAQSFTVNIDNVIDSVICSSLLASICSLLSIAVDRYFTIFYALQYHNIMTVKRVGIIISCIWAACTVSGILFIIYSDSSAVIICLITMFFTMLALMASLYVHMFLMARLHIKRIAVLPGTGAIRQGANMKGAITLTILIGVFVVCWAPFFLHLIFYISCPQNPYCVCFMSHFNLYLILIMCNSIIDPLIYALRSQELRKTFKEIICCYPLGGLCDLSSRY
Assay [10] deals with Melanocyte-stimulating hormone receptor (Homo sapiens) (UniProt Q01726). Nature of the assay: Agonist activity at human MC1 receptor at 100 uM to 5 mM.
Sequence of Melanocyte-stimulating hormone receptor (Homo sapiens) (Q01726 whole entry, looked up): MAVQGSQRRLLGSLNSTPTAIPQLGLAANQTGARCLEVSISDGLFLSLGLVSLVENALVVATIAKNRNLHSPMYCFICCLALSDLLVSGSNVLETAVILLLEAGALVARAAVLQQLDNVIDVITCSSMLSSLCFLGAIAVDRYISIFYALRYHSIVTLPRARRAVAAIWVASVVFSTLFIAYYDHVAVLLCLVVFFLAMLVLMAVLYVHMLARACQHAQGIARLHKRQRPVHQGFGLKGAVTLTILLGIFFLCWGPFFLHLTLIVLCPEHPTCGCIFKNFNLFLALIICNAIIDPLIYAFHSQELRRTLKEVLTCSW
In assay [11] the target is Melanocortin receptor 5 (Mus musculus) (UniProt P41149). Nature of the assay: Agonist activity at mouse MC5 receptor at 100 uM to 5 mM.
Sequence of Melanocortin receptor 5 (Mus musculus) (P41149 whole entry): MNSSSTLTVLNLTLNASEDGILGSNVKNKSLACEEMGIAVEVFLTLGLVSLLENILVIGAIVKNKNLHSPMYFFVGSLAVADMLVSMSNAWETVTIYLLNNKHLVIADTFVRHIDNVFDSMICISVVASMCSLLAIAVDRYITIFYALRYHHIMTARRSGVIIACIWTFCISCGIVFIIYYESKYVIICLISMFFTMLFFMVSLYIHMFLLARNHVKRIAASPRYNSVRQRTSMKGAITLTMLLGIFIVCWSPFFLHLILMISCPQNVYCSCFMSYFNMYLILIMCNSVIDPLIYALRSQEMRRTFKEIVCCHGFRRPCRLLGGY

Sequence of Neuromedin-U receptor 2 (Q9GZQ4 whole entry): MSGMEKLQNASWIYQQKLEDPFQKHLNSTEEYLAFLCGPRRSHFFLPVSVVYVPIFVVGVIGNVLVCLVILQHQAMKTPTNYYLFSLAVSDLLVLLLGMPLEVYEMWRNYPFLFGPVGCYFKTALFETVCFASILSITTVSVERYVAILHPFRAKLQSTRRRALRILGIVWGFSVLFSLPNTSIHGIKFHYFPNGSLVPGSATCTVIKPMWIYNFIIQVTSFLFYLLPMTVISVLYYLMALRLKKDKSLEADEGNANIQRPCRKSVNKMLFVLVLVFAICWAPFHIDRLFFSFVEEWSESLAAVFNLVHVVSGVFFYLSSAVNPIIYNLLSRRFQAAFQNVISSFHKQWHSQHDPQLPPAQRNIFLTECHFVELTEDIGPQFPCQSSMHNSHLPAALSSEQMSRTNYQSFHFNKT
Sequence of Melanocyte-stimulating hormone receptor (Mus musculus) (Q01727 whole entry, looked up): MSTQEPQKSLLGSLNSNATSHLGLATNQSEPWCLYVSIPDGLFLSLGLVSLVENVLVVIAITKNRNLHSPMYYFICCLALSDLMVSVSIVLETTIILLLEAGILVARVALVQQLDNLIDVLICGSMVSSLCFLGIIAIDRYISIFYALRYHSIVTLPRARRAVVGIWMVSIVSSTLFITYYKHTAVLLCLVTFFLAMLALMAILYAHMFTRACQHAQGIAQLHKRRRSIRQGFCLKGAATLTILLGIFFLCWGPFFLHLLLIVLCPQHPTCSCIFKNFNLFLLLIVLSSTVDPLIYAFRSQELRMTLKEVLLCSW
Sequence of Adrenocorticotropic hormone receptor (Homo sapiens) (Q01718 whole entry): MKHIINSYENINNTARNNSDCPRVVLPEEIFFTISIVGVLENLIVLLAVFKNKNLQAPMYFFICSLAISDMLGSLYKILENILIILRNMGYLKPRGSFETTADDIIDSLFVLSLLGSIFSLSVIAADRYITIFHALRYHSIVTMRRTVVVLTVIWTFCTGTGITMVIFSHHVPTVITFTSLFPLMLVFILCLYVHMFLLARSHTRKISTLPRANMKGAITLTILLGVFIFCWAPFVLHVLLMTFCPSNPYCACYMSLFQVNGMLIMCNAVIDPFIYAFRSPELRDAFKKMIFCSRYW

Turning to `COc1cc(-c2oc3ccccc3c(=O)c2O)ccc1O`, the result in assay [1], in [2], in [3], in [4], in assay [5] and in [6] was inactive. Besides, the result in assay [7], in [8], in assay [9], in assay [10] and in [11] was inactive. Also, the EC50 entry on Neuromedin-U receptor 2 (hek293) is on record as “Not Active”.
With `O=c1c(O)c(-c2c(F)ccc(F)c2Cl)oc2ccccc12`, the outcome in assay [1], in assay [2], in assay [3], in assay [4], in assay [5] and in [6] was inactive. Besides, the outcome in [7], in assay [8], in [9], in [10] and in [11] was inactive. Besides, at Neuromedin-U receptor 2 (hek293), the EC50 result was “Not Active”.
For `COc1ccc(-c2cc(=O)c3ccccc3o2)cc1O`, the result in assay [1], in assay [2], in [3], in assay [4], in assay [5] and in assay [6] was inactive. Also, the outcome in assay [7], in assay [8], in [9], in assay [10] and in [11] was inactive. Besides, the EC50 result at Neuromedin-U receptor 2 (hek293) is recorded as “Not Active”.
As for `O=c1c(OCCO)c(-c2cc(Br)ccc2F)oc2ccccc12`, the outcome in assay [1], in [2], in [3], in assay [4], in [5] and in [6] was inactive. Besides, the outcome in assay [7], in assay [8], in assay [9], in [10] and in [11] was inactive. In addition, at Neuromedin-U receptor 2 (read-out: EC50), the EC50 came to 47 µM.
For the compound `CCOC(=O)COc1c(-c2cc(Br)ccc2F)oc2ccccc2c1=O`, the result in [1], in [2], in [3], in assay [4], in [5] and in assay [6] was inactive. For the same compound, the result in assay [7], in [8], in assay [9], in assay [10] and in assay [11] was inactive. In addition, the EC50 entry on Neuromedin-U receptor 2 (hek293) was “Not Active”.
Regarding `COc1ccc(C2C=Cc3ccccc3O2)cc1` (racemic), the outcome in assay [1], in assay [2], in assay [3], in assay [4], in assay [5] and in [6] was inactive. The outcome in [7], in assay [8], in assay [9], in assay [10] and in [11] was inactive. Moreover, the concentration for a half-maximal effect (EC50) entry on Neuromedin-U receptor 2 (hek293) is listed as “Not Active”.
On to `O=c1c(O)c(-c2ccc(O)cc2)oc2ccccc12`, for which the outcome in [1], in assay [2], in [3], in assay [4], in assay [5] and in assay [6] was inactive. The outcome in [7], in assay [8], in [9], in assay [10] and in [11] was inactive. Also, at Neuromedin-U receptor 2 (hek293), the EC50 entry is recorded as “Not Active”.
On to `O=c1cc(-c2ccccc2F)oc2ccccc12`, for which the outcome in assay [1], in [2], in [3], in assay [4], in assay [5] and in assay [6] was inactive. Also, the outcome in assay [7], in assay [8], in assay [9], in assay [10] and in [11] was inactive. At Neuromedin-U receptor 2 (hek293), the EC50 result is “Not Active”.
Turning to `O=c1c(O)c(-c2cccc(Cl)c2)oc2ccccc12`, the outcome in assay [1], in assay [2], in assay [3], in [4], in [5] and in [6] was inactive. In addition, the outcome in assay [7], in assay [8], in assay [9], in assay [10] and in assay [11] was inactive. At Neuromedin-U receptor 2 (hek293), the concentration giving a half-maximal response (EC50) result was “Not Active”.
